{"source": "ChEMBL document CHEMBL2434843", "about": "“Synthesis and evaluation of α-ketotriazoles and α,β-diketotriazoles as inhibitors of Mycobacterium tuberculosis” (Eur J Med Chem, 2013)", "key": {"[1]": {"tested_on": "HCT-116", "assay": "Cytotoxicity against human HCT116 cells after 4 days by WST-1 assay", "type": "functional, cell-based", "settings": "HCT-116, 96 h", "outline": "(§1)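 Cells were cultured in DMEM with 10% fetal calf serum and seeded at 3000 per well. After 24 h they were treated with 100 nM to 50 μM compound, 8 replicates per concentration, for 4 days. Viability was read by WST-1 and reported as IC50.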"}, "[2]": {"assay": "Cytotoxicity against human GM637 cells after 4 days by WST-1 assay", "type": "cell-based", "settings": "GM637, 96 h", "outline": "as §1"}, "[3]": {"tested_on": "Mycobacterium tuberculosis", "assay": "Antitubercular activity against Mycobacterium tuberculosis H37Rv assessed as growth inhibition after 21 days by micro-broth dilution method", "type": "functional", "settings": "504 h"}, "[4]": {"tested_on": "Mycobacterium tuberculosis", "assay": "Antitubercular activity against Mycobacterium tuberculosis H37Rv assessed as growth inhibition", "type": "functional", "outline": "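M. tuberculosis H37Rv grown at 37 °C in Middlebrook 7H9 with 0.05% Tween 80, or on 7H11 agar with OADC. Culture dilutions of about 10^5-10^6 cfu/ml were streaked onto 7H11 plates holding 0.25 µg/mL to 40 µg/mL drug. Plates were incubated at 37 °C for about 21 days, and MIC was read from visual growth.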"}}, "note": "pIC50: −log10 of the molar value.", "data": [{"smiles": "O=C(Cc1ccccc1)c1cn(Cc2ccccc2)nn1", "values": [{"measurement": "pIC50", "setting": "[1]", "result": "< 4.30"}, {"measurement": "pIC50", "setting": "[2]", "result": "< 4.30"}]}, {"smiles": "Cc1cc(C)cc(Cn2cc(C(=O)Cc3ccccc3)nn2)c1", "values": [{"measurement": "pIC50", "setting": "[1]", "result": "< 4.30"}, {"measurement": "pIC50", "setting": "[2]", "result": "< 4.30"}]}, {"smiles": "O=C(Cc1ccccc1)c1cn(Cc2ccc([N+](=O)[O-])cc2)nn1", "values": [{"measurement": "pIC50", "setting": "[1]", "result": "< 4.30"}, {"measurement": "pIC50", "setting": "[2]", "result": "< 4.30"}]}, {"smiles": "CCCCCCCCn1cc(C(=O)Cc2ccccc2)nn1", "values": [{"measurement": "pIC50", "setting": "[1]", "result": "< 4.30"}, {"measurement": "pIC50", "setting": "[2]", "result": "< 4.30"}]}, {"smiles": "O=C(Cc1ccc(Cl)cc1Cl)c1cn(Cc2ccccc2)nn1", "values": [{"measurement": "pIC50", "setting": "[1]", "result": "< 4.30"}, {"measurement": "pIC50", "setting": "[2]", "result": "< 4.30"}]}, {"smiles": "CCCCCCCCn1cc(C(=O)Cc2ccc(Cl)cc2Cl)nn1", "values": [{"measurement": "MIC", "setting": "[3]", "result": 20.9, "unit": "µM"}]}, {"smiles": "O=C(C(=O)c1ccc(Cl)cc1Cl)c1cn(Cc2ccccc2)nn1", "values": [{"measurement": "MIC", "setting": "[3]", "result": 6.9, "unit": "µM"}, {"measurement": "pIC50", "setting": "[1]", "result": "< 4.30"}, {"measurement": "pIC50", "setting": "[2]", "result": "< 4.30"}]}, {"smiles": "CCCCCCCCc1cn(CC(=O)OCC)nn1", "values": [{"measurement": "MIC", "setting": "[4]", "result": 1.9, "unit": "µg/mL"}]}, {"smiles": "COc1cc(Cn2cc(C(=O)C(=O)c3ccccc3OC)nn2)cc(OC)c1", "values": [{"measurement": "MIC", "setting": "[3]", "result": 21, "unit": "µM"}, {"measurement": "pIC50", "setting": "[1]", "result": "< 4.30"}, {"measurement": "pIC50", "setting": "[2]", "result": "< 4.30"}]}, {"smiles": "COc1ccccc1C(=O)C(=O)c1cn(Cc2ccccc2)nn1", "values": [{"measurement": "MIC", "setting": "[3]", "result": 12.4, "unit": "µM"}, {"measurement": "pIC50", "setting": "[1]", "result": "< 4.30"}, {"measurement": "pIC50", "setting": "[2]", "result": "< 4.30"}]}, {"smiles": "COc1cc(Cn2cc(C(=O)C(=O)c3ccc([N+](=O)[O-])cc3)nn2)cc(OC)c1", "values": [{"measurement": "MIC", "setting": "[3]", "result": 161, "unit": "µM"}, {"measurement": "pIC50", "setting": "[1]", "result": "< 4.30"}, {"measurement": "pIC50", "setting": "[2]", "result": "< 4.30"}]}, {"smiles": "O=C(C(=O)c1cn(Cc2ccccc2)nn1)c1ccc([N+](=O)[O-])cc1", "values": [{"measurement": "MIC", "setting": "[3]", "result": 95.1, "unit": "µM"}, {"measurement": "pIC50", "setting": "[1]", "result": "< 4.30"}, {"measurement": "pIC50", "setting": "[2]", "result": "< 4.30"}]}, {"smiles": "COC(=O)c1ccc(Cn2cc(C(=O)C(=O)c3ccc(Cl)cc3Cl)nn2)o1", "values": [{"measurement": "MIC", "setting": "[3]", "result": 39.2, "unit": "µM"}]}, {"smiles": "CCCCCCCCn1cc(C(=O)C(=O)c2ccc(Cl)cc2Cl)nn1", "values": [{"measurement": "MIC", "setting": "[3]", "result": 80.7, "unit": "µM"}, {"measurement": "pIC50", "setting": "[1]", "result": "< 4.30"}, {"measurement": "pIC50", "setting": "[2]", "result": "< 4.30"}]}, {"smiles": "O=C(C(=O)c1ccc(Cl)cc1Cl)c1cn(C2CCCCC2)nn1", "values": [{"measurement": "MIC", "setting": "[3]", "result": 43.7, "unit": "µM"}]}, {"smiles": "O=C(C(=O)c1ccc(Cl)cc1Cl)c1cn(CCc2ccccc2)nn1", "values": [{"measurement": "MIC", "setting": "[3]", "result": 13.4, "unit": "µM"}, {"measurement": "pIC50", "setting": "[1]", "result": "< 4.30"}, {"measurement": "pIC50", "setting": "[2]", "result": "< 4.30"}]}, {"smiles": "O=C(Cc1ccc(Cl)cc1Cl)c1cn(CCc2ccccc2)nn1", "values": [{"measurement": "MIC", "setting": "[3]", "result": "> 88.8", "unit": "µM"}]}, {"smiles": "O=C(C(=O)c1ccc(Cl)cc1Cl)c1cn(Cc2ccc([N+](=O)[O-])cc2)nn1", "values": [{"measurement": "MIC", "setting": "[3]", "result": 79, "unit": "µM"}, {"measurement": "pIC50", "setting": "[1]", "result": "< 4.30"}, {"measurement": "pIC50", "setting": "[2]", "result": "< 4.30"}]}, {"smiles": "COc1cc(Cn2cc(C(=O)C(=O)c3ccc(Cl)cc3Cl)nn2)cc(OC)c1", "values": [{"measurement": "MIC", "setting": "[3]", "result": 9.51, "unit": "µM"}, {"measurement": "pIC50", "setting": "[1]", "result": "< 4.30"}, {"measurement": "pIC50", "setting": "[2]", "result": "< 4.30"}]}, {"smiles": "COc1ccc(CCn2cc(C(=O)C(=O)c3ccc(OC)cc3)nn2)cc1", "values": [{"measurement": "MIC", "setting": "[3]", "result": "> 87.6", "unit": "µM"}]}, {"smiles": "COc1ccc(CCn2cc(C(=O)Cc3ccc(OC)cc3)nn2)cc1", "values": [{"measurement": "MIC", "setting": "[3]", "result": "> 91.1", "unit": "µM"}]}, {"smiles": "COc1ccc(C(=O)C(=O)c2cn(CCc3ccccc3)nn2)cc1", "values": [{"measurement": "MIC", "setting": "[3]", "result": "> 95.4", "unit": "µM"}, {"measurement": "pIC50", "setting": "[1]", "result": "< 4.30"}, {"measurement": "pIC50", "setting": "[2]", "result": "< 4.30"}]}, {"smiles": "COc1ccc(CC(=O)c2cn(CCc3ccccc3)nn2)cc1", "values": [{"measurement": "MIC", "setting": "[3]", "result": "> 112", "unit": "µM"}]}, {"smiles": "COc1ccc(C(=O)C(=O)c2cn(Cc3ccccc3)nn2)cc1", "values": [{"measurement": "MIC", "setting": "[3]", "result": 7.6, "unit": "µM"}, {"measurement": "pIC50", "setting": "[1]", "result": "< 4.30"}, {"measurement": "pIC50", "setting": "[2]", "result": "< 4.30"}]}, {"smiles": "CCCCCCCCn1cc(C(=O)C(=O)c2ccccc2)nn1", "values": [{"measurement": "MIC", "setting": "[3]", "result": 51, "unit": "µM"}]}, {"smiles": "Cc1cc(C)cc(Cn2cc(C(=O)C(=O)c3ccccc3)nn2)c1", "values": [{"measurement": "MIC", "setting": "[3]", "result": 50, "unit": "µM"}, {"measurement": "pIC50", "setting": "[1]", "result": "< 4.30"}, {"measurement": "pIC50", "setting": "[2]", "result": "< 4.30"}]}, {"smiles": "O=C(C(=O)c1cn(Cc2ccc([N+](=O)[O-])cc2)nn1)c1ccccc1", "values": [{"measurement": "MIC", "setting": "[3]", "result": 11.9, "unit": "µM"}, {"measurement": "pIC50", "setting": "[1]", "result": "< 4.30"}, {"measurement": "pIC50", "setting": "[2]", "result": "< 4.30"}]}, {"smiles": "COc1cc(Cn2cc(C(=O)C(=O)c3ccccc3)nn2)cc(OC)c1", "values": [{"measurement": "MIC", "setting": "[3]", "result": 11.4, "unit": "µM"}, {"measurement": "pIC50", "setting": "[1]", "result": "< 4.30"}, {"measurement": "pIC50", "setting": "[2]", "result": "< 4.30"}]}, {"smiles": "O=C(C(=O)c1cn(Cc2ccccc2)nn1)c1ccccc1", "values": [{"measurement": "MIC", "setting": "[3]", "result": 172, "unit": "µM"}, {"measurement": "pIC50", "setting": "[1]", "result": "< 4.30"}, {"measurement": "pIC50", "setting": "[2]", "result": "< 4.30"}]}, {"smiles": "NNC(=O)c1ccncc1", "note": "[ISONIAZID]", "values": [{"measurement": "MIC", "setting": "[3]", "result": 0.4, "unit": "µM"}]}]}
